One assay concerns BV-2. Briefly: Antineuroinflammatory activity against mouse BV2 cells assessed as inhibition of LPS-induced NO production incubated for 24 hrs by Griess assay. Conditions: Mus musculus, BV-2, 24 h; read-out: IC50; call rule not given here. The assay is classed as functional, cell-based. The procedure, abridged: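 Griess read-out of nitrite in LPS-stimulated BV-2 microglia, with cell viability checked in parallel by MTT. Minocycline served as positive control. IC50 values are reported as mean ± SEM.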
Take `COc1cc(O)c(-c2c(O)cc(OC)c3c2ccc2cc(O)ccc23)c2c1-c1ccc(O)cc1CC2` [CIRRHOPETALANTHRIN]: the concentration for half-maximal inhibition (IC50) came out at 46.8 µM.
On the same count and under the same terms, under `COc1cc(O)cc2c1-c1cc(-c3c(O)cc(OC)c4c3CCc3cc(O)ccc3-4)c(O)cc1CC2` stands 12 µM.
Turning to `CN(C)c1ccc(O)c2c1C[C@H]1C[C@H]3[C@H](N(C)C)C(O)=C(C(N)=O)C(=O)[C@@]3(O)C(O)=C1C2=O` [MINOCYCLINE], the 50% inhibitory concentration (IC50) lay in the range of 27.2 to 35.7 µM.
With `COc1cc2c(ccc3c(-c4c(O)cc(OC)c5c4ccc4cc(O)ccc45)c(O)cc(OC)c32)cc1O`, the IC50 is 5 µM.
On to `COc1ccc2c(ccc3c(Cc4ccc(O)cc4)c(O)cc(OC)c32)c1`, for which the IC50 amounted to 82 µM.
Turning to `OC[C@H]1O[C@@H](Oc2ccc(Cc3c(O)ccc4c3CCc3cc(O)ccc3-4)cc2)[C@H](O)[C@@H](O)[C@@H]1O`, the 50% inhibitory concentration (IC50) was 17.9 µM.
On to `COc1c(O)c(O)cc2ccc3cc(O)ccc3c12`, for which the IC50 was determined as 30 µM.
For the compound `COc1cc(O)c2c(c1Cc1ccc(O)cc1)CCc1cc(O)ccc1-2`, the IC50 fell in the range of 12 to 30 µM.
Regarding `COc1cc(O)c2c(c1-c1c(OC)cc(O)c3c1CCc1cc(O)ccc1-3)CCc1cc(O)ccc1-2`, the IC50 turned out to be 39.4 µM.
On the same count and under the same terms, under `COc1c(O)ccc2c1ccc1c(-c3c(O)cc(OC)c4c3ccc3c(OC)c(O)ccc34)c(O)cc(OC)c12` stands 1 µM.
Still for that read-out and setting: under `COc1cc([C@H]2Oc3cc4c(cc3[C@@H]2COC(C)=O)-c2c(cc(O)cc2OC)CC4)ccc1O` stands 24.8 µM; under `COc1c(O)cc2c(c1OC)-c1ccc(O)cc1CC2` [ERIANTHRIDIN], 93.5 µM; under `COc1cc(O)c(Cc2ccc(O)cc2)c2ccc3cc(O)ccc3c12`, 30.2 µM.
With `COc1cc(O)cc2c1-c1cc(-c3c(O)cc(OC)c4c3ccc3cc(O)ccc34)c(O)cc1CC2`, the IC50 was found to be 22.1 µM.
On the same count and under the same terms, under `COc1ccc2c(c1O)CCc1c(Cc3ccc(O)cc3)c(O)cc(OC)c1-2` stands 49 µM; under `COc1cc(O)cc2c1-c1ccc(O)cc1CC2`, 15.2 µM; under `COc1cc([C@@H]2Oc3cc(OC)c4c(c3[C@H]2CO)CCc2cc(O)ccc2-4)cc(OC)c1O`, 18.5 µM.
As to `COc1cc(CCc2cccc(O)c2)c(-c2c(O)cc(O)c3c2CCc2cc(O)ccc2-3)c(OC)c1`, the IC50 stood at 60.7 µM.
As for `COc1cc(O)cc(CCc2cccc(O)c2)c1-c1c(OC)cc(O)c2c1CCc1cc(O)ccc1-2`, the IC50 came to 1.9 µM.
With `COc1c(Cc2ccc(O)cc2)c(O)cc2c1-c1ccc(O)cc1CC2`, the 50% inhibitory concentration (IC50) came to 34.6 µM.

The same assay, now with this note: bv-2.
Regarding `COc1cc(O)c2c(ccc3cc(O)ccc32)c1-c1c(OC)cc(O)c2c1ccc1cc(O)ccc12`, the IC50 entry is “Not Active”.

The values are drawn from ChEMBL document CHEMBL4334478, “Isolation, Structural Elucidation, Optical Resolution, and Antineuroinflammatory Activity of Phenanthrene and 9,10-Dihydrophenanthrene Derivatives from Bletilla striata” (J Nat Prod, 2019).
